System: Fibroblast
Assay: Multiplex assay against human fibroblast
Format: toxicity, cell-based
In short: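 Live cells were stained at seeding with Hoechst33342, BioTracker Green Microtubule Cytoskeleton Dye, MitoTracker Red and Annexin V Alexa Fluor 680. Following compound addition, they were imaged on a CQ1 microscope at 37°C and 5% CO2 and gated by CellPathfinder machine learning into Hoechst high-intensity objects or normal cells, with normal cells split into healthy, pyknosed or fragmented nuclei and pyknosed cells into mitotic or apoptotic. Tubulin, mitochondrial-mass and membrane-permeability phenotypes are per cents of healthy-nucleus cells.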

[1] = 12 h, 1 µM, compound concentration 1 uM, replicate 1
[2] = 12 h, 1 µM, compound concentration 1 uM, replicate 2
[3] = 12 h, 10 µM, compound concentration 10 uM, replicate 1
[4] = 12 h, 10 µM, compound concentration 10 uM, replicate 2
[5] = 24 h, 1 µM, compound concentration 1 uM, replicate 1
[6] = 24 h, 1 µM, compound concentration 1 uM, replicate 2
[7] = 24 h, 10 µM, compound concentration 10 uM, replicate 1
[8] = 24 h, 10 µM, compound concentration 10 uM, replicate 2
[9] = 48 h, 1 µM, compound concentration 1 uM, replicate 1
[10] = 48 h, 1 µM, compound concentration 1 uM, replicate 2
[11] = 48 h, 10 µM, compound concentration 10 uM, replicate 1
[12] = 48 h, 10 µM, compound concentration 10 uM, replicate 2

## CN(C)CC#Cc1ccc(OCCCc2sc(N3CCc4cccc(C(=O)Nc5nc6ccccc6s5)c4C3)nc2C(=O)O)c(F)c1 [A-1155463]
[1]
  Population Apoptotic (%): 74%
  Population Fragmented Nuclei (%): 27%
  Population Healthy Nuclei (%): 44%
  Population Hoechst High Intensity Objects (%): 12%
  Population Membrane Permeable-Phenotype (%): 30%
  Population Mitochondria Different-Phenotype (%): 9%
  Population Mitotic Cells (%): 25%
  Population Normal (%): 87%
  Population Pyknosed Nuclei (%): 27%
  Population Tubulin-Different-Phenotype (%): 46%
  Total Cell Count: 111
[2]
  Population Apoptotic (%): 66%
  Population Fragmented Nuclei (%): 39%
  Population Healthy Nuclei (%): 53%
  Population Hoechst High Intensity Objects (%): 4%
  Population Membrane Permeable-Phenotype (%): 13%
  Population Mitochondria Different-Phenotype (%): 31%
  Population Mitotic Cells (%): 33%
  Population Normal (%): 95%
  Population Pyknosed Nuclei (%): 7%
  Population Tubulin-Different-Phenotype (%): 27%
  Total Cell Count: 86
[3]
  Population Apoptotic (%): 63%
  Population Fragmented Nuclei (%): 24%
  Population Healthy Nuclei (%): 41%
  Population Hoechst High Intensity Objects (%): 11%
  Population Membrane Permeable-Phenotype (%): 42%
  Population Mitochondria Different-Phenotype (%): 4%
  Population Mitotic Cells (%): 36%
  Population Normal (%): 88%
  Population Pyknosed Nuclei (%): 33%
  Population Tubulin-Different-Phenotype (%): 74%
  Total Cell Count: 173
[4]
  Population Apoptotic (%): 86%
  Population Fragmented Nuclei (%): 33%
  Population Healthy Nuclei (%): 42%
  Population Hoechst High Intensity Objects (%): 5%
  Population Membrane Permeable-Phenotype (%): 24%
  Population Mitochondria Different-Phenotype (%): 16%
  Population Mitotic Cells (%): 13%
  Population Normal (%): 94%
  Population Pyknosed Nuclei (%): 23%
  Population Tubulin-Different-Phenotype (%): 25%
  Total Cell Count: 133
[5]
  Population Apoptotic (%): 62%
  Population Fragmented Nuclei (%): 30%
  Population Healthy Nuclei (%): 33%
  Population Hoechst High Intensity Objects (%): 11%
  Population Membrane Permeable-Phenotype (%): 37%
  Population Mitochondria Different-Phenotype (%): 7%
  Population Mitotic Cells (%): 37%
  Population Normal (%): 88%
  Population Pyknosed Nuclei (%): 36%
  Population Tubulin-Different-Phenotype (%): 50%
  Total Cell Count: 134
[6]
  Population Apoptotic (%): 50%
  Population Fragmented Nuclei (%): 36%
  Population Healthy Nuclei (%): 54%
  Population Hoechst High Intensity Objects (%): 7%
  Population Membrane Permeable-Phenotype (%): 13%
  Population Mitochondria Different-Phenotype (%): 32%
  Population Mitotic Cells (%): 50%
  Population Normal (%): 92%
  Population Pyknosed Nuclei (%): 9%
  Population Tubulin-Different-Phenotype (%): 28%
  Total Cell Count: 92
[7]
  Population Apoptotic (%): 71%
  Population Fragmented Nuclei (%): 27%
  Population Healthy Nuclei (%): 50%
  Population Hoechst High Intensity Objects (%): 9%
  Population Membrane Permeable-Phenotype (%): 44%
  Population Mitochondria Different-Phenotype (%): 2%
  Population Mitotic Cells (%): 28%
  Population Normal (%): 90%
  Population Tubulin-Different-Phenotype (%): 76%
  Total Cell Count: 170
[8]
  Population Apoptotic (%): 81%
  Population Fragmented Nuclei (%): 32%
  Population Healthy Nuclei (%): 45%
  Population Hoechst High Intensity Objects (%): 10%
  Population Membrane Permeable-Phenotype (%): 20%
  Population Mitochondria Different-Phenotype (%): 14%
  Population Mitotic Cells (%): 18%
  Population Normal (%): 89%
  Population Pyknosed Nuclei (%): 22%
  Population Tubulin-Different-Phenotype (%): 21%
  Total Cell Count: 135
[9]
  Population Apoptotic (%): 68%
  Population Fragmented Nuclei (%): 31%
  Population Healthy Nuclei (%): 34%
  Population Hoechst High Intensity Objects (%): 18%
  Population Membrane Permeable-Phenotype (%): 20%
  Population Mitochondria Different-Phenotype (%): 3%
  Population Mitotic Cells (%): 31%
  Population Normal (%): 81%
  Population Pyknosed Nuclei (%): 33%
  Population Tubulin-Different-Phenotype (%): 56%
  Total Cell Count: 106
[10]
  Population Apoptotic (%): 80%
  Population Fragmented Nuclei (%): 35%
  Population Healthy Nuclei (%): 53%
  Population Hoechst High Intensity Objects (%): 11%
  Population Membrane Permeable-Phenotype (%): 28%
  Population Mitochondria Different-Phenotype (%): 6%
  Population Mitotic Cells (%): 20%
  Population Normal (%): 88%
  Population Pyknosed Nuclei (%): 10%
  Population Tubulin-Different-Phenotype (%): 44%
  Total Cell Count: 105
[11]
  Population Apoptotic (%): 66%
  Population Fragmented Nuclei (%): 38%
  Population Healthy Nuclei (%): 39%
  Population Hoechst High Intensity Objects (%): 10%
  Population Membrane Permeable-Phenotype (%): 50%
  Population Mitochondria Different-Phenotype (%): 10%
  Population Mitotic Cells (%): 33%
  Population Normal (%): 89%
  Population Pyknosed Nuclei (%): 22%
  Population Tubulin-Different-Phenotype (%): 81%
  Total Cell Count: 135
[12]
  Population Apoptotic (%): 95%
  Population Fragmented Nuclei (%): 25%
  Population Healthy Nuclei (%): 57%
  Population Hoechst High Intensity Objects (%): 14%
  Population Membrane Permeable-Phenotype (%): 35%
  Population Mitochondria Different-Phenotype (%): 9%
  Population Mitotic Cells (%): 4%
  Population Normal (%): 85%
  Population Pyknosed Nuclei (%): 17%
  Population Tubulin-Different-Phenotype (%): 74%
  Total Cell Count: 145

— ChEMBL document CHEMBL4689842, “EUbOPEN Chemogenomics Library wave 1” (2021)
